# According to ChEMBL document CHEMBL1828613, “Optimization of cellular activity of G9a inhibitors 7-aminoalkoxy-quinazolines” (J Med Chem, 2011):
# How the values were obtained:
# [1] = target: T1, Histone-lysine N-methyltransferase EHMT1 (Homo sapiens, UniProt Q9H9B1); assay: Inhibition of GLP assessed as hydrolysis of S-adenosyl-L-homocysteine after 2 mins by SAHH-coupled fluorescence assay
# T1 sequence (Q9H9B1 whole entry): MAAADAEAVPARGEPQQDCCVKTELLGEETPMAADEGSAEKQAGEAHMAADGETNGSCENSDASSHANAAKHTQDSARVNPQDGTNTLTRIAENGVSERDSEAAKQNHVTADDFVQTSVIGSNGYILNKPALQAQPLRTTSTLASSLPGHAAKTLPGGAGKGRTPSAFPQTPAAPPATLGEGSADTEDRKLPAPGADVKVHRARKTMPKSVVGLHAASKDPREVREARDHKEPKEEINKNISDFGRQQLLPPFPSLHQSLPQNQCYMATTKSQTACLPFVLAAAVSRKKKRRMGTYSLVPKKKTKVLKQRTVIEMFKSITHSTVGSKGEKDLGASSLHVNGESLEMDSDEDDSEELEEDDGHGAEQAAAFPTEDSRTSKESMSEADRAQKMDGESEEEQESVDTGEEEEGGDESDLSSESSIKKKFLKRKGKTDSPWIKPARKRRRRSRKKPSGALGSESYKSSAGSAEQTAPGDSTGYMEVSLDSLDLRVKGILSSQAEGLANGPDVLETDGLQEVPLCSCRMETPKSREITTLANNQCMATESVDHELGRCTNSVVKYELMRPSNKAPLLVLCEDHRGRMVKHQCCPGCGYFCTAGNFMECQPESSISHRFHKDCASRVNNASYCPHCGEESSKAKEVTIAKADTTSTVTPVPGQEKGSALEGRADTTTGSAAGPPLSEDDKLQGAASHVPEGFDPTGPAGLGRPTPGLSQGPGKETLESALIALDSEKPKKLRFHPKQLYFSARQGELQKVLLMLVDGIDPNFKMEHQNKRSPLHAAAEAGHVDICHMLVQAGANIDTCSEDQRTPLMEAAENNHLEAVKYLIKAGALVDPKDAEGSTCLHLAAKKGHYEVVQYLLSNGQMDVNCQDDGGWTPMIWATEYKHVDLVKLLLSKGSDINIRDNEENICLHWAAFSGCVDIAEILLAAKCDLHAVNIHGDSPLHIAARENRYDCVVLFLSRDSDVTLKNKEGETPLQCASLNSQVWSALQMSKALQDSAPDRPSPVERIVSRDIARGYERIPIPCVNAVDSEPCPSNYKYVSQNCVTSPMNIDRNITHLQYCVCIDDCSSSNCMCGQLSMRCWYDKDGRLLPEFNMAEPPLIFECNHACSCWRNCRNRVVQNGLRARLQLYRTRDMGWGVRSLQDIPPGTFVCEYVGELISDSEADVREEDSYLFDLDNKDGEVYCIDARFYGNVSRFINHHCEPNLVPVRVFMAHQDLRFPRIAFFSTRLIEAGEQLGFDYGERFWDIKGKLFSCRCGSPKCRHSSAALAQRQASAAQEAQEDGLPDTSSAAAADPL
# In short: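 GLP at 100 nM was tested by SAHH/adenosine deaminase/ThioGlo coupling in pH 7.5 potassium phosphate buffer with EDTA, MgCl2, Triton X-100 and 25 μM SAM. Inhibitor (4 nM–16 μM) was preincubated 2 min before adding 20 μM H3(1–25). Fluorescence rise (360/528 nm) was tracked 20 min and background-subtracted. IC50 from two independent experiments.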
# [2] = target: Protein arginine N-methyltransferase 3 (Homo sapiens, UniProt O60678); assay: Inhibition of PRMT3 assessed as hydrolysis of S-adenosyl-L-homocysteine after 2 mins by SAHH-coupled fluorescence assay
# In short: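 Enzyme-coupled fluorescence readout. Methyltransfer product SAH is converted to homocysteine by SAHH in the presence of adenosine deaminase, and homocysteine is detected with the thiol-sensitive dye ThioGlo. Buffer is 25 mM potassium phosphate pH 7.5 with 1 mM EDTA, 2 mM MgCl2 and 0.01% Triton X-100, plus 5 μM SAHH, 0.3 U/mL deaminase, 25 μM SAM and 15 μM ThioGlo. PRMT3 is at 500 nM. Inhibitor (4 nM–16 μM) is preincubated 2 min, then 10 μM H4(1–24) peptide starts the reaction. Fluorescence is followed for 20 min at ex 360/em 528 nm and background-corrected. IC50 is fitted from two independent experiments.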
# [3] = tested on: MDA-MB-231; assay: Cytotoxicity against human MDA-MB-231 cells assessed as cell viability after 48 hrs by MTT assay; type: functional, cell-based; settings: MDA-MB-231, 48 h
# [4] = target: T2, Histone-lysine N-methyltransferase SETD7 (Homo sapiens, UniProt Q8WTS6); assay: Inhibition of SETD7 assessed as hydrolysis of S-adenosyl-L-homocysteine after 2 mins by SAHH-coupled fluorescence assay
# T2 sequence (Q8WTS6 whole entry): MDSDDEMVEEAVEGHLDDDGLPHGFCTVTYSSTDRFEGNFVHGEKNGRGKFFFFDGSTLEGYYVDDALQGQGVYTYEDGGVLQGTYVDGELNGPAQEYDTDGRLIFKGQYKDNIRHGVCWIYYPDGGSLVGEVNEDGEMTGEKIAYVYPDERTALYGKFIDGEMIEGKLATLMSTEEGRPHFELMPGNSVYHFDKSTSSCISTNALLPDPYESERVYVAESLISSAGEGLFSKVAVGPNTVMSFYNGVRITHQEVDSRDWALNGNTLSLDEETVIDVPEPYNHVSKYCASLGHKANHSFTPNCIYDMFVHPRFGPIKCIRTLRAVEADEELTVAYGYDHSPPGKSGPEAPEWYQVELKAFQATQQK
# In short: (§1)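 Same coupled ThioGlo readout (25 mM potassium phosphate pH 7.5, 25 μM SAM, 5 μM SAHH, adenosine deaminase), 4 nM–16 μM inhibitor with 2 min preincubation, 20 min fluorescence at 360/528 nm. Enzyme and substrate by target: SETD7 200 nM with 100 μM H3(1–25); SETD8 250 nM with 500 μM H4(1–24); SUV39H2 100 nM with 200 μM H3K9Me1(1–15).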
# [5] = target: T3, N-lysine methyltransferase KMT5A (Homo sapiens, UniProt Q9NQR1); assay: Inhibition of SETD8 assessed as hydrolysis of S-adenosyl-L-homocysteine after 2 mins by SAHH-coupled fluorescence assay; in short: as §1
# T3 sequence (Q9NQR1 whole entry): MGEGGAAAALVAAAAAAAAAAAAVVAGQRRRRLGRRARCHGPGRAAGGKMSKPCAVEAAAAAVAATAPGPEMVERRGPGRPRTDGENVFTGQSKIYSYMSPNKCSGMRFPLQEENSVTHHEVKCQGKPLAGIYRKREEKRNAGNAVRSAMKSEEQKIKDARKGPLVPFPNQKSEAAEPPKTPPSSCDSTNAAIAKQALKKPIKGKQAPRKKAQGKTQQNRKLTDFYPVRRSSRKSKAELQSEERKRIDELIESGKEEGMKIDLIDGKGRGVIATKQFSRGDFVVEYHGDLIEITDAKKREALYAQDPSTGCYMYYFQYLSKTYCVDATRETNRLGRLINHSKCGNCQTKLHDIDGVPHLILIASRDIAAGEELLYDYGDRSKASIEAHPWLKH
# [6] = target: Histone-lysine N-methyltransferase SUV39H2 (Homo sapiens, UniProt Q9H5I1); assay: Inhibition of SUV39H2 assessed as hydrolysis of S-adenosyl-L-homocysteine after 2 mins by SAHH-coupled fluorescence assay; in short: as §1
# Sequence of Histone-lysine N-methyltransferase SUV39H2 (Q9H5I1 whole entry): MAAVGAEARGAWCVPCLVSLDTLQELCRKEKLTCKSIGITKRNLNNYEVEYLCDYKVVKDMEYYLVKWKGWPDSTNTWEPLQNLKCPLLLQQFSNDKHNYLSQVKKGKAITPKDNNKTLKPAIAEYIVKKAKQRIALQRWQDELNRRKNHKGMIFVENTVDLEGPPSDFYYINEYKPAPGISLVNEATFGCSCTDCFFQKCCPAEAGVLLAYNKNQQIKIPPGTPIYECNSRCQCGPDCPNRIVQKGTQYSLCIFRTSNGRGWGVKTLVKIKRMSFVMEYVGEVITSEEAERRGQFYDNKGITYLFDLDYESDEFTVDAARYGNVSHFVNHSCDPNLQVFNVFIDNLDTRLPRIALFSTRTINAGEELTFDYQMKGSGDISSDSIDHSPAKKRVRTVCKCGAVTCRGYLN
# Sequence of Protein arginine N-methyltransferase 3 (O60678 whole entry): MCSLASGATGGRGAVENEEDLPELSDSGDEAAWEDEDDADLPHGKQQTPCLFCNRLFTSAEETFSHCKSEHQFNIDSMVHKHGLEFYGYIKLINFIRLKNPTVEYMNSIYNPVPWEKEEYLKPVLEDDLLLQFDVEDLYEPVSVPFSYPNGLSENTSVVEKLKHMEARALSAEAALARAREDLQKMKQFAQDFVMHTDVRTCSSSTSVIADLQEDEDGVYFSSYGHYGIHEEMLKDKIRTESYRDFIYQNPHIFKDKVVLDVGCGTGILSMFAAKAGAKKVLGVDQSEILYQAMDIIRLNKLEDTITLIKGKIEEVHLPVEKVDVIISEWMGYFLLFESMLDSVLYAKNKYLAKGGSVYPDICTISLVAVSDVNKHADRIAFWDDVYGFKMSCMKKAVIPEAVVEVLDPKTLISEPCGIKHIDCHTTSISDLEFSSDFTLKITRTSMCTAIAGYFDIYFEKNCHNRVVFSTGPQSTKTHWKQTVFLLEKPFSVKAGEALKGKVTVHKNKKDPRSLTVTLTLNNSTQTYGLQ
structure (smiles),measurement,setting,value
COc1cc2c(NC3CCN(C4CCCCC4)CC3)nc(N3CCCN(C(C)C)CC3)nc2cc1OCCCN1CCCCC1,IC50,[1],< 0.015 µM
same,IC50,[2],> 10 µM
same,EC50,[3],3.3 µM
same,IC50,[4],> 10 µM
same,IC50,[5],> 10 µM
same,IC50,[6],> 10 µM
